Measurements as given in ChEMBL document CHEMBL1152539, “Synthesis and evaluation of bioactive naphthoquinones from the Brazilian medicinal plant, Tabebuia avellanedae” (Bioorg Med Chem, 2009).

Tests used:
[1] = Antiproliferative activity against human SVCT-M12 cells after 72 hrs by trypan blue exclusion assay; type: cell-based; conditions: SVCT-M12, 72 h
How it was run: (§1)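 Cells were kept in DMEM with 10% fetal serum and exposed to four concentrations of compound for 72 h at 37 °C in humidified 5% CO₂. They were then stained with 0.25% trypan blue for 20 min, and viable cells were counted by light microscopy. IC₅₀ was derived from separate experiments run in triplicate.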

[2] = Antiproliferative activity against human skin fibroblast after 72 hrs by trypan blue exclusion assay; type: cell-based; how it was run: as §1
[3] = Antiproliferative activity against human Hs888Lu cells after 72 hrs by trypan blue exclusion assay; type: cell-based; how it was run: as §1
Hepatocyte = experiment: Antiproliferative activity against human hepatocytes after 72 hrs by trypan blue exclusion assay; type: cell-based; how it was run: as §1
[4] = Antiproliferative activity against human MPC5 cells after 72 hrs by trypan blue exclusion assay; type: cell-based; conditions: MPC-5, 72 h; how it was run: as §1
Raji [5] = experiment: Inhibition of 12-O-tetradecanoylphorbol-13-acetate-induced EBV-early antigen activation in human Raji cells assessed as EA induction at 1000 molar ratio after 48 hrs by immunofluorescence technique relative to 12-O-tetradecanoylphorbol-13-acetate; type: cell-based; conditions: human gammaherpesvirus 4
How it was run: (§2)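 Raji cells were incubated for 48 h at 37 °C in medium with n-butyric acid (4 mM), TPA (32 pmol) and graded amounts of test compound. Smears were stained for EBV-EA by indirect immunofluorescence, and positive cells were counted among at least 500 cells. Assays were run in triplicate. Activity was expressed relative to the n-butyric acid plus TPA control, set as 100%.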

[6] = Cytotoxicity against human Raji cells assessed as cell viability at 500 molar ratio after 48 hrs by trypan blue staining; type: cell-based; conditions: read-out: Activity
How it was run: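 Raji cells incubated 48 h at 37 °C in medium containing n-butyric acid (4 mM), TPA (32 pmol) and various amounts of test compound, as part of the EBV-EA activation inhibition assay. Viability of the treated cells was then assayed by trypan blue staining.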

[7] = Anticancer activity against DMBA/TPA-induced skin cancer in mouse assessed as incidence of papilloma at 85 nmol administered before TPA challenge measured after 20 weeks; type: functional
How it was run: (§3)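 Mouse two-stage skin model: DMBA 390 nmol in 0.1 mL acetone applied topically by pipet. One week later, the same skin site was painted with test compound (85 nmol in acetone) or acetone alone, 60 min before TPA (1.7 nmol). Tumor response was scored as the average number of papillomas per mouse and the percentage of mice bearing papillomas.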

[8] = Cytotoxicity against human Raji cells assessed as cell viability at 1000 molar ratio after 48 hrs by trypan blue staining; type: cell-based; conditions: read-out: Activity
How it was run: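 Raji cells were exposed for 48 h at 37 °C to n-butyric acid (4 mM), TPA (32 pmol) and test compound, as in the EBV-EA induction setup. Viability of the treated cells was then measured by trypan blue staining.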

Raji [9] = experiment: Inhibition of 12-O-tetradecanoylphorbol-13-acetate-induced EBV-early antigen activation in human Raji cells assessed as EA induction at 100 molar ratio after 48 hrs by immunofluorescence technique relative to 12-O-tetradecanoylphorbol-13-acetate; type: cell-based; set-up: scale not given: the % may be the effect or the level left; conditions: human gammaherpesvirus 4; how it was run: as §2
[10] = Anticancer activity against DMBA/TPA-induced skin cancer in mouse assessed as incidence of papilloma at 85 nmol administered before TPA challenge measured after 15 weeks; type: functional; how it was run: as §3
[11] = Inhibition of 12-O-tetradecanoylphorbol-13-acetate-induced EBV-early antigen activation in human Raji cells after 48 hrs by immunofluorescence technique; type: cell-based, human gammaherpesvirus 4; how it was run: as §2
Raji [12] = experiment: Inhibition of 12-O-tetradecanoylphorbol-13-acetate-induced EBV-early antigen activation in human Raji cells assessed as EA induction at 10 molar ratio after 48 hrs by immunofluorescence technique relative to 12-O-tetradecanoylphorbol-13-acetate; type: cell-based; set-up: scale not given: the % may be the effect or the level left; conditions: human gammaherpesvirus 4; how it was run: as §2
Raji [13] = experiment: Inhibition of 12-O-tetradecanoylphorbol-13-acetate-induced EBV-early antigen activation in human Raji cells assessed as EA induction at 500 molar ratio after 48 hrs by immunofluorescence technique relative to 12-O-tetradecanoylphorbol-13-acetate; type: cell-based; set-up: scale not given: the % may be the effect or the level left; conditions: human gammaherpesvirus 4; how it was run: as §2
[14] = Anticancer activity against DMBA/TPA-induced skin cancer in mouse assessed as number of papillomas per mouse at 85 nmol administered before TPA challenge measured after 20 weeks; type: functional; how it was run: as §3
[15] = Anticancer activity against DMBA/TPA-induced skin cancer in mouse assessed as incidence of papilloma at 85 nmol administered before TPA challenge measured after 10 weeks; type: functional; how it was run: as §3

IC50 [11] [mol ratio/32 pmol TPA] | SMILES | EC50 [1] [µM] | EC50 [2] [µM] | EC50 [3] [µM] | EC50 (Hepatocyte) [µM] | EC50 [4] [µM] | EA induction relative to TPA control (Raji [5]) [%] | viability at 48 h, 500 molar ratio [6] [%] | Activity [7] [%] | viability at 48 h, 1000 molar ratio [8] [%] | Activity (Raji [9]) [%] | Activity [10] [%] | Activity (Raji [12]) [%] | Activity (Raji [13]) [%] | Activity [14] | Activity [15] [%]
– | CO[C@@]12[C@H](COC(N)=O)C3=C(C(=O)C(C)=C(N)C3=O)N1C[C@@H]1N[C@@H]12 [MITOMYCIN] | 0.96 | 0.93 | 0.56 | 1.46 | 2.1 | – | – | – | – | – | – | – | – | – | –
34.9 | CC(O)c1cc2c(o1)C(=O)c1cccc(O)c1C2=O (racemic) | – | 45.4 | – | 89.3 | – | 0 | 70 | 67 | 60 | 20.7 | 47 | 52.9 | 6.2 | 3.9 | 7
